According to ChEMBL document CHEMBL3259664, “Optimization of an imidazopyridazine series of inhibitors of Plasmodium falciparum calcium-dependent protein kinase 1 (PfCDPK1)” (J Med Chem, 2014):

Key:
[1] = Metabolic stability in human liver microsomes assessed as compound remaining measured at […]; type: ADME; conditions: read-out: Stability
[2] = Metabolic stability in mouse liver microsomes assessed as compound remaining measured at 30 mins; type: ADME; conditions: read-out: Stability
[3] = Lipophilicity, log D of the compound; type: physicochemical; conditions: octanol/water
[4] = Total plasma concentration in NMRI mouse infected with Plasmodium berghei ANKA at 50 mg/kg, po qd administered on day 1 to 3 post infection measured at 1 hr post last dose; type: ADME, organism-based; design: dose 50 mg/kg, route oral
Method in brief: (§1)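 4-day Peters test in groups of 3 mice infected iv on day 0. Oral dosing was 50 mg/kg once daily at 4, 24, 48 and 72 h post-infection. The monohydrochloride salt was dissolved in 30:70 EtOH/Tween-80 and diluted 10-fold with water. Blood was sampled for total plasma compound levels.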

[5] = Total plasma concentration in NMRI mouse infected with Plasmodium berghei ANKA at 50 mg/kg, po qd administered on day 1 to 3 post infection measured at 4 hrs post last dose; type: ADME, organism-based; design: dose 50 mg/kg, route oral; method in brief: as §1
Rattus norvegicus [6] = assay: Half life in rat at […], iv; type: ADME, organism-based; design: dose 4.5 mg/kg, route intravenous; conditions: in vivo
Rattus norvegicus [7] = assay: Volume of distribution in rat at […], iv and 21 mg/kg, po; type: ADME, organism-based; conditions: in vivo
[8] = Oral bioavailability in rat at 21 mg/kg; type: ADME, organism-based; conditions: in vivo

remaining [1] [%] | remaining at 0.5 h [2] [%] | logD [3] | SMILES | further results
98 | 85 | 1.4 | CN1CCC(Nc2ccc3ncc(-c4cnc(Nc5ncccc5F)nc4)n3n2)CC1 | –
99 | 93 | 1.1 | N[C@H]1CC[C@H](Nc2ccc3ncc(-c4cnc(Nc5ccccn5)nc4)n3n2)CC1 | –
68 | 87 | 2 | N[C@H]1CC[C@H](Nc2ccc3ncc(-c4ccc(Nc5ncc(F)cc5F)cc4)n3n2)CC1 | –
– | – | 2.2 | CN1CCN(c2ccc3ncc(-c4cnc(Nc5ncccc5F)nc4)n3n2)CC1 | –
– | – | 2.9 | Fc1cccnc1Nc1ncc(-c2cnc3ccc(NCCN4CCOCC4)nn23)cn1 | –
– | – | 0.4 | Fc1cccnc1Nc1ncc(-c2cnc3ccc(NC4CCNC4)nn23)cn1 (racemic) | –
– | – | 1.9 | Fc1cccnc1Nc1ncc(-c2cnc3ccc(N[C@H]4CC[C@H](N5CCCC5)CC4)nn23)cn1 | –
93 | 85 | 0.2 | N[C@H]1CC[C@H](Nc2ccc3ncc(-c4cnc(Nc5ncccc5F)nc4)n3n2)CC1 | –
80 | 47 | 3.2 | CN1CCC(Nc2ccc3ncc(-c4ccc(Nc5ncccc5F)cc4)n3n2)CC1 | concentration at 1 h [4]: 1660 ng/mL; concentration at 4 h [5]: 1460 ng/mL
81 | 85 | 3.7 | CN1CCC(Nc2ccc3ncc(-c4ccc(Nc5ccc(C(F)(F)F)cn5)cc4)n3n2)CC1 | –
– | – | 1.5 | CN1CCC(Nc2ccc3ncc(-c4cnc(Nc5ncccc5F)nc4)n3n2)C1 (racemic) | –
– | – | 1.3 | CN1CCC(Cc2ccc3ncc(-c4cnc(Nc5ncccc5F)nc4)n3n2)CC1 | –
78 | 58 | 3.7 | CN1CCC(Nc2ccc3ncc(-c4ccc(Nc5ncc(F)cc5F)cc4)n3n2)CC1 | –
– | – | 1.6 | CN1CCN(CCNc2ccc3ncc(-c4cnc(Nc5ncccc5F)nc4)n3n2)CC1 | –
– | – | 1.5 | Fc1cccnc1Nc1ncc(-c2cnc3ccc(NCCN4CCCC4)nn23)cn1 | –
95 | 95 | 0.4 | N[C@H]1CC[C@H](Nc2ccc3ncc(-c4cnc(NCc5ccccn5)nc4)n3n2)CC1 | –
– | – | – | CN1CCC(Nc2ccc3ncc(-c4ccc(Nc5ncccc5F)cc4)n3n2)CC1.Cl | t1/2 (Rattus norvegicus [6]): 4 h; Vd (Rattus norvegicus [7]): 8 L/kg; bioavailability [8]: 70%

remaining [1] [%] | remaining at 0.5 h [2] [%] | logD [3] | SMILES | further results
77 | 57 | 3.1 | CN1CCC(Nc2ccc3ncc(-c4ccc(Nc5ncccc5F)nc4)n3n2)CC1 | –
89 | 92 | 1.6 | N[C@H]1CC[C@H](Nc2ccc3ncc(-c4cnc(Nc5ccccc5)nc4)n3n2)CC1 | –
– | – | 3.2 | Fc1cccnc1Nc1ncc(-c2cnc3ccc(N[C@H]4CC[C@H](N5CCOCC5)CC4)nn23)cn1 | –
60 | 82 | 3.3 | Fc1cccnc1Nc1ccc(-c2cnc3ccc(N[C@H]4CC[C@H](N5CCCC5)CC4)nn23)cc1 | –
– | – | 2.5 | Cc1ccc2ncc(-c3cnc(Nc4ncccc4F)nc3)n2n1 | –
86 | 61 | 3.7 | CN1CCC(Nc2ccc3ncc(-c4ccc(Nc5ncc(Cl)cc5F)cc4)n3n2)CC1 | –
80 | 73 | 3.4 | CN1CCC(Nc2ccc3ncc(-c4ccc(Nc5cccc(C(F)(F)F)n5)cc4)n3n2)CC1 | –
92 | 100 | 1.1 | Cc1ccc(Nc2ncc(-c3cnc4ccc(N[C@H]5CC[C@H](N)CC5)nn34)cn2)nc1 | –
71 | 88 | 2.8 | Fc1cccnc1Nc1ccc(-c2cnc3ccc(N[C@H]4CC[C@H](N5CCCC5)CC4)nn23)cn1 | –
– | – | 1.5 | CN1CCC(Oc2ccc3ncc(-c4cnc(Nc5ncccc5F)nc4)n3n2)C1 (racemic) | –
77 | 52 | 3.5 | Cc1ccc(F)c(Nc2ccc(-c3cnc4ccc(NC5CCN(C)CC5)nn34)cc2)n1 | –
69 | 93 | 1.6 | N[C@H]1CC[C@H](Nc2ccc3ncc(-c4cnc(Nc5ncc(C(F)(F)F)cc5F)nc4)n3n2)CC1 | –
– | – | 0.7 | Fc1cccnc1Nc1ncc(-c2cnc3ccc(N4CCNCC4)nn23)cn1 | –
83 | 90 | 2.2 | Cc1ccc(F)c(Nc2ccc(-c3cnc4ccc(N[C@H]5CC[C@H](N)CC5)nn34)cc2)n1 | –
77 | 57 | 3.1 | N[C@H]1CC[C@H](Nc2ccc3ncc(-c4ccc(Nc5ncc(Cl)cc5F)cc4)n3n2)CC1 | –
– | – | 1.5 | CN1CCC(Oc2ccc3ncc(-c4cnc(Nc5ncccc5F)nc4)n3n2)CC1 | –
